Data taken from ChEMBL document CHEMBL3425438, “Investigation of (E)-3-[4-(2-Oxo-3-aryl-chromen-4-yl)oxyphenyl]acrylic Acids as Oral Selective Estrogen Receptor Down-Regulators” (J Med Chem, 2015).
Values after ≈ are worked out from the molar mass of the structure shown.

Columns and labels:
[1] = Free plasma concentration in mouse by LC-UV-MS analysis; format: ADME, cell-free
Outline: (§1)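 Equilibrium dialysis in plasma of the matching species at 37 °C; free and bound concentrations quantified by LC-UV-MS; reported as % free.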

[2] = Volume of distribution at steady state in CD-1 mouse at 0.5 mg/kg, iv; format: ADME, organism-based; parameters: dose 0.5 mg/kg, route intravenous; conditions: in vivo, read-out: Vdss
Outline: (§2)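 Fed CD-1 mice or Alderley Park Han Wistar rats, two animals per study; IV 0.5 mg/kg as aqueous solution of DMSO and cyclodextrin; clearance and Vss derived.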

[3] = Free plasma concentration in human by LC-UV-MS analysis; format: ADME, cell-free; outline: as §1
[4] = Free plasma concentration in rat by LC-UV-MS analysis; format: ADME, cell-free; outline: as §1
[5] = Volume of distribution at steady state in Alderley Park Han Wistar rat at 0.5 mg/kg, iv; format: ADME, organism-based; parameters: dose 0.5 mg/kg, route intravenous; conditions: in vivo, read-out: Vdss; outline: as §2
[6] = Oral bioavailability in CD-1 mouse at 50 mg/kg using 0.5% polysorbate suspension; format: ADME, organism-based; conditions: in vivo
Outline: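 Fed CD-1 mice, two per study; oral 50 mg/kg 0.5% polysorbate suspension; IV reference 0.5 mg/kg aqueous DMSO/cyclodextrin.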

[7] = Oral bioavailability in Alderley Park Han Wistar rat at 1 mg/kg using 5% DMSO, 95% of a 30% aqueous cyclodextrin solution; format: ADME, organism-based; conditions: in vivo
Outline: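 Fed Han Wistar rats, two per study; oral 1 mg/kg solution in 5% DMSO, 95% of a 30% aqueous cyclodextrin solution; IV reference 0.5 mg/kg in aqueous DMSO/cyclodextrin.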

[8] = test system: MCF7; assay: Inhibition of cell proliferation in human MCF7 cells after 7 days by laser scanning imaging cytometer analysis; format: functional, cell-based; conditions: MCF7, 168 h
Outline: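 MCF-7 cells plated in reduced-serum medium the day before; concentration response for 7 days; cell number by nucleic acid stain, read on laser scanning imaging cytometer; EC50 for decrease in proliferation.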

[9] = Dissociation constant, pKa of the compound by potentiometric analysis […] phenol; format: physicochemical
Outline: (§3)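 pKa (acid and phenol) by potentiometric titration.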

[10] = Oral bioavailability in Alderley Park Han Wistar rat at 5 mg/kg using HPMC/tween suspension; format: ADME, organism-based; conditions: in vivo
Outline: (§4)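 Fed Han Wistar rats, two per study; oral HPMC/tween suspension at 1, 5 or 50 mg/kg as stated per line; IV reference 0.5 mg/kg in aqueous DMSO/cyclodextrin.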

[11] = Oral bioavailability in CD-1 mouse at 20 mg/kg using propylene glycol suspension; format: ADME, organism-based; conditions: in vivo
Outline: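 Fed CD-1 mice, two per study; oral 20 mg/kg propylene glycol suspension; IV reference 0.5 mg/kg aqueous DMSO/cyclodextrin.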

[12] = Clearance in CD-1 mouse at 0.5 mg/kg, iv; format: ADME, organism-based; parameters: dose 0.5 mg/kg, route intravenous; conditions: in vivo
[13] = target: T1, Estrogen receptor (Homo sapiens, UniProt P03372); assay: Suppression of ER alpha in human MCF7 cells after 24 hrs by immunostaining analysis; format: cell-based
T1 sequence (P03372 whole entry): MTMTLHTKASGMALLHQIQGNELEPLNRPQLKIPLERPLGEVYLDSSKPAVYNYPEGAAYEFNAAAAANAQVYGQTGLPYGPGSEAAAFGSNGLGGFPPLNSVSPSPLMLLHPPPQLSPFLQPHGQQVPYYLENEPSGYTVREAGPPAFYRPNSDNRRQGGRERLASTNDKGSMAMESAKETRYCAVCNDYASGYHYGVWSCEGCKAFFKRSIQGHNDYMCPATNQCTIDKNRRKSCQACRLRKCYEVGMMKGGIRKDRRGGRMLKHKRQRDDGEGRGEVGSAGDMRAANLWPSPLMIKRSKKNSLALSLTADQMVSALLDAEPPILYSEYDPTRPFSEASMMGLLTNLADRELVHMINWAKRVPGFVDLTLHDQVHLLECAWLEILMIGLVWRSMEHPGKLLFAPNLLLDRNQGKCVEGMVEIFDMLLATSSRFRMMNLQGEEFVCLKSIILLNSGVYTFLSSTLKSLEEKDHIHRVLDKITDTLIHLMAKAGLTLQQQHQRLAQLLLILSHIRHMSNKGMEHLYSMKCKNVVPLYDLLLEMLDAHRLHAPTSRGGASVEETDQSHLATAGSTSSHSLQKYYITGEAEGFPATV

[14] = Clearance in Alderley Park Han Wistar rat at 0.5 mg/kg, iv; format: ADME, organism-based; parameters: dose 0.5 mg/kg, route intravenous; conditions: in vivo
[15] = Intrinsic clearance in human hepatocytes measured per 10^6 cells; format: ADME, cell-based, Hepatocyte; conditions: read-out: CLH
[16] = Thermodynamic solubility of the compound in 0.1 M aqueous phosphate buffer at 25 degC at pH 7.4 after 24 hrs; format: physicochemical; conditions: read-out: Therm_solubility
[17] = target: T1, Estrogen receptor; assay: Antagonist activity at ER alpha in human MCF7 cells assessed as inhibition of estradiol-induced PR expression treated for 24 hrs after incubation with estradiol for 30 mins by laser scanning imaging cytometer analysis; format: cell-based
[18] = Apparent permeability from apical to basolateral side in human Caco2 cells; format: ADME, cell-based; conditions: Caco-2
[19] = Dissociation constant, pKa of the compound in acidic medium by potentiometric analysis; format: physicochemical; outline: as §3
[20] = Intrinsic clearance in rat hepatocytes measured per 10^6 cells; format: ADME, cell-based, Hepatocyte; conditions: read-out: CLH
[21] = Intrinsic clearance in mouse hepatocytes measured per 10^6 cells; format: ADME, cell-based, Hepatocyte; conditions: read-out: CLH
[22] = Octanol-buffer partition coefficient, log D of the compound at ratio of 1:100 at pH 7.4 by shake-flask method; format: physicochemical
[23] = target: T1, Estrogen receptor; assay: Binding affinity to ER alpha (unknown origin) by LanthaScreen TR-FRET competitive binding assay
Outline: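 LanthaScreen TR-FRET ERα competitive binding; 12-point half-log concentration response; TR-FRET emission ratio read on microplate reader; IC50 reported.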

[24] = Oral bioavailability in Alderley Park Han Wistar rat at 2 mg/kg using propylene glycol solution; format: ADME, organism-based; conditions: in vivo
Outline: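 Fed Han Wistar rats, two per study; oral 2 mg/kg propylene glycol solution; IV reference 0.5 mg/kg aqueous DMSO/cyclodextrin.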

[25] = Drug metabolism in rat hepatocytes assessed as formation of sulphate metabolite by LC-UV-MS analysis; format: ADME, cell-based, Hepatocyte
[26] = Drug metabolism in rat hepatocytes assessed as formation of acyl glucuronide conjugates by LC-UV-MS analysis; format: ADME, cell-based, Hepatocyte
[27] = Drug metabolism in rat hepatocytes assessed as formation of glucuronide conjugates by LC-UV-MS analysis; format: ADME, cell-based, Hepatocyte
[28] = Oral bioavailability in Alderley Park Han Wistar rat at 50 mg/kg using HPMC/tween suspension; format: ADME, organism-based; conditions: in vivo; outline: as §4
[29] = target: Voltage-gated inwardly rectifying potassium channel KCNH2 (Homo sapiens, UniProt Q12809); assay: Inhibition of hERG channel by electrophysiology; format: toxicity
Voltage-gated inwardly rectifying potassium channel KCNH2, sequence (Q12809 whole entry): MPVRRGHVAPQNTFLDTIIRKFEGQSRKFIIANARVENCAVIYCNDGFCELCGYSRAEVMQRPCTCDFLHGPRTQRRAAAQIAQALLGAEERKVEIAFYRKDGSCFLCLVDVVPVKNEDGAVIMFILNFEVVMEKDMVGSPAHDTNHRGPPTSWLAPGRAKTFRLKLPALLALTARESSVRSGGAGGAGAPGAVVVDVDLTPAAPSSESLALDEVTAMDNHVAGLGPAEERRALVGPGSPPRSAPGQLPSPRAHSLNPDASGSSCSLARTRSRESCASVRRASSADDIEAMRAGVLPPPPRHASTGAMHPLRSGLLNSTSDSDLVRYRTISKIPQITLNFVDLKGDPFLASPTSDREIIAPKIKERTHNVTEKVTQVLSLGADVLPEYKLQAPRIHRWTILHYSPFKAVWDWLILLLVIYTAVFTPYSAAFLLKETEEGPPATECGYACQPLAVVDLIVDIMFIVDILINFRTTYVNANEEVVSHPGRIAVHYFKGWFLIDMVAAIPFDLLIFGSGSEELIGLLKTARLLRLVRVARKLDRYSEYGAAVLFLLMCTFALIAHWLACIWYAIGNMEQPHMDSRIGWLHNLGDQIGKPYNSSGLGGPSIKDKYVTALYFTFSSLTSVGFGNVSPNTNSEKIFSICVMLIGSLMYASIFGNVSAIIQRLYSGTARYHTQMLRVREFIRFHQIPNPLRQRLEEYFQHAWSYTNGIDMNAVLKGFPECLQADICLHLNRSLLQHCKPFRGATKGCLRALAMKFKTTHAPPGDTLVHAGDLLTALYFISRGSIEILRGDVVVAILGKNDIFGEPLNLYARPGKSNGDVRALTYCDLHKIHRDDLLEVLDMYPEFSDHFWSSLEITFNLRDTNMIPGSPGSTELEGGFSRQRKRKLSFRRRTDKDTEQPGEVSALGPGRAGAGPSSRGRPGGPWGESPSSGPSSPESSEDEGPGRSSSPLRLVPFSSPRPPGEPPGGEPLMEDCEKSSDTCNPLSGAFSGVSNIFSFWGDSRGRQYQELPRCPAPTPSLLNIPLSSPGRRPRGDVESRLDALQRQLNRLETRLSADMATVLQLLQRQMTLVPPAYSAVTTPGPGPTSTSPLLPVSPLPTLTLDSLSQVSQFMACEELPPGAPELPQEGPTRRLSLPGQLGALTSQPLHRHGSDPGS

[30] = Drug metabolism in rat hepatocytes assessed as oxidation metabolite formation by LC-UV-MS analysis; format: ADME, cell-based, Hepatocyte
[31] = Oral bioavailability in Alderley Park Han Wistar rat at 1 mg/kg using HPMC/tween suspension; format: ADME, organism-based; conditions: in vivo; outline: as §4
[32] = Dissociation constant, pKa of the compound by potentiometric analysis; format: physicochemical; outline: as §3
[33] = target: T1, Estrogen receptor; assay: Agonist activity at ER alpha in human MCF7 cells assessed as PR gene expression after 24 hrs by laser scanning imaging cytometer analysis; format: cell-based; conditions: read-out: IC50 (the source's name)

Row | Compound | fraction unbound [1] | fraction unbound [3] | fraction unbound [4] | Vd [5] [L/kg] | EC50 [8] [nM] | pKa [9] | IC50 [13] [nM] | clearance [14] [mL/min/kg] | hepatocyte CLint [15] [µL/min/1e6 cells] | solubility thermodynamic at 24 h [16] [µM] | IC50 [17] [nM] | Papp A→B [18] [×10⁻⁶ cm/s] | hepatocyte CLint [20] [µL/min/1e6 cells] | hepatocyte CLint [21] [µL/min/1e6 cells] | logD [22] | IC50 [23] [nM] | further results
1 | CC/C(=C(\c1ccccc1)c1ccc(/C=C/C(=O)O)cc1)c1ccccc1 | 0.064 | < 0.002 | < 0.0001 | 0.5 | 300 | – | – | – | – | – | – | – | – | – | – | – | Vd [2]: 1.1 L/kg; bioavailability [6]: 62%; bioavailability [7]: 68%
2 | O=C(O)/C=C/c1ccc(Cc2c(-c3ccccc3)c(=O)oc3cc(O)ccc23)cc1 | 0.012 | 0.012 | 0.0098 | 1.4 | 260 | 7.7 | 1180 | 67 | 18 | 470 (≈ 187 µg/mL) | 1500 | 10 | 120 | 87 | 1.5 | 8.1 | bioavailability [10]: 67%; bioavailability [11]: 0%; clearance [12]: 210 mL/min/kg; Vd [2]: 4.7 L/kg; pKa [19]: 4.4; bioavailability [24]: 0%
3 | Cc1cc(OC(F)(F)F)ccc1-c1c(Oc2ccc(/C=C/C(=O)O)cc2)c2ccc(O)cc2oc1=O | 0.0084 | 0.0012 | 0.0037 | 0.7 | < 0.1 | 8.2 | 2.7 | 38 | 11 | 97 (≈ 48.3 µg/mL) | 3.9 | 15 | 41 | 9 | 2.1 | 0.5 | bioavailability [28]: 0%; IC50 [29]: > 100 µM
4 | Cc1cc(F)ccc1-c1c(Oc2ccc(/C=C/C(=O)O)cc2)c2ccccc2oc1=O | – | 0.005 | 0.014 | 0.47 | – | – | 248 | 23 | 9 | > 1500 | 330 | 47 | 27 | – | 2 | 72 | bioavailability [31]: 47%; pKa [32]: 5.3; IC50 [29]: > 100 µM
5 | Cc1cc(OC(F)(F)F)ccc1-c1c(Oc2ccc(/C=C/C(=O)O)cc2)c2ccccc2oc1=O | – | 0.0016 | 0.0032 | 1.7 | 20 | – | 100 | 15 | 7 | > 470 | 180 | 39 | 19 | – | 2.5 | 15 | bioavailability [31]: 35%; pKa [32]: 3.7; EC50 [33]: > 3.1 µM

Now from value to compound, other results behind:

Row | fraction unbound [1] | fraction unbound [3] | fraction unbound [4] | Vd [5] [L/kg] | EC50 [8] [nM] | pKa [9] | IC50 [13] [nM] | clearance [14] [mL/min/kg] | hepatocyte CLint [15] [µL/min/1e6 cells] | solubility thermodynamic at 24 h [16] [µM] | IC50 [17] [nM] | Papp A→B [18] [×10⁻⁶ cm/s] | hepatocyte CLint [20] [µL/min/1e6 cells] | hepatocyte CLint [21] [µL/min/1e6 cells] | logD [22] | IC50 [23] [nM] | Compound | further results
6 | – | – | – | – | – | – | 1280 | – | – | – | – | – | – | – | – | 9 | O=C(O)/C=C/c1ccc(Cc2c(-c3ccc(F)cc3)c(=O)oc3cc(O)ccc23)cc1 | Drug metabolism [25]: metabolite_detected; Drug metabolism [26]: metabolite_detected; Drug metabolism [27]: metabolite_detected
7 | 0.028 | 0.0025 | 0.0051 | 0.9 | 4.5 | 7.1 | 21 | 35 | 32 | > 2000 | 27 | 19 | 50 | 68 | 1.6 | 0.4 | Cc1cc(F)ccc1-c1c(Oc2ccc(/C=C/C(=O)O)cc2)c2ccc(O)cc2oc1=O | bioavailability [10]: 5%; pKa [19]: 3.9
8 | – | – | – | – | – | 7.2 | 55 | – | 14 | – | – | – | 69 | – | 1.6 | 1.3 | Cc1cc(F)ccc1-c1c(Cc2ccc(/C=C/C(=O)O)cc2)c2c(F)cc(O)cc2oc1=O | Drug metabolism [27]: metabolite_detected
9 | – | – | – | – | – | – | 1000 | – | 14 | – | – | – | 81 | – | 1.2 | 100 | Cc1cc(F)ccc1-c1c(Cc2ccc(/C=C/C(=O)O)cc2)c2ccc(CO)cc2oc1=O | Drug metabolism [30]: metabolite_detected
